# S1P3 agonist: agonists of human S1P3 receptor | Q99500 | S1P3 NFAT-BLA reporter cells, agonism, FRET ratio; relative to 1 µM S1P, basal subtracted | activation, % at 4.5 µM | 0.1% of 60,000 active;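 active = activation above the screen-wide mean plus 3 SD, cut at about 4.5% in these data, passing the limit was not always enough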
#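 Assay system: CHO cells stably expressing human S1P3, Gα16 and NFAT-β-lactamase reporter. Timing: overnight plating, 4 h compound 37 °C, 2 h substrate RT. Signal: β-lactamase FRET emission ratio 460/535 nm. Measure: percent activation versus median 1 µM S1P response, basal-subtracted, per plate. Repeats: primary screen single test, confirmation screen in triplicate.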
# S1P1 ag-PAM: activates or potentiates agonism at human S1P1 receptor; P21453; S1P1 CRE-bla cells, forskolin, beta-lactamase FRET, potentiator mode; S1P1 agonist co-added at EC20, 2 nM; 100% = saturating reference agonist, 0% = basal; activation, % at 9.5 µM; 0.57% of 56,000 active; AID 449;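 active = activation above a cutoff set at the mean activation of all tested compounds plus 3 SD, cut at about 54% in these data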;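 note: forskolin at 4 µM as EC80 and the EC20 agonist is SEW2871; 100% = SEW2871 at its EC100 plus forskolin at EC80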
# M1 agonist: agonists of M1 muscarinic receptor; CHO-M1 cells, Fluo-4 calcium fluorescence, agonist mode; active compounds read high; 3% of 64,000 active; B-score at 10 µM;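 active = fluorescence rise, raw or as B-score row- and column-corrected plate score, outside the 99.7% band of its plate's samples, either direction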
# M1 antagonist: M1 muscarinic receptor (rat) antagonism | 3.4% of 64,000 active | P08482 | B-score at 10 µM | AID 628 | CHO-M1 cells, Fluo-4 calcium, ACh EC80 antagonist mode; active compounds read low;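 active = calcium fluorescence response, raw or row-and-column corrected B-score, differing from the plate sample mean either way at a set confidence level, mostly lower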
# RORa activator: activators of human nuclear receptor RORA; P35398; CHO-K1 Gal4-RORA LBD luciferase reporter, luminescence; percent increase over mock-subtracted basal signal; activation, % at 10 µM; 1.5% of 65,000 active; AID 560;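 active = activation above the mean of all tested compounds plus 3 SD, cut at about 49% in these data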;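 note: 0% = DMSO-treated RORA cells and 100% = added signal equal to DMSO minus mock-transfected cells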
# SF-1 act: activators of human nuclear receptor SF-1; CHO-K1 Gal4-SF-1 LBD luciferase reporter; % increase over DMSO SF-1-specific signal; activation, % at 10 µM; 1.9% of 65,000 active; AID 522;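 active = activation above the mean activation of all tested compounds plus 3 SD, cut at about 50% in these data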
# Target sequence (Q13285 whole entry, looked up, the tested form may be a part): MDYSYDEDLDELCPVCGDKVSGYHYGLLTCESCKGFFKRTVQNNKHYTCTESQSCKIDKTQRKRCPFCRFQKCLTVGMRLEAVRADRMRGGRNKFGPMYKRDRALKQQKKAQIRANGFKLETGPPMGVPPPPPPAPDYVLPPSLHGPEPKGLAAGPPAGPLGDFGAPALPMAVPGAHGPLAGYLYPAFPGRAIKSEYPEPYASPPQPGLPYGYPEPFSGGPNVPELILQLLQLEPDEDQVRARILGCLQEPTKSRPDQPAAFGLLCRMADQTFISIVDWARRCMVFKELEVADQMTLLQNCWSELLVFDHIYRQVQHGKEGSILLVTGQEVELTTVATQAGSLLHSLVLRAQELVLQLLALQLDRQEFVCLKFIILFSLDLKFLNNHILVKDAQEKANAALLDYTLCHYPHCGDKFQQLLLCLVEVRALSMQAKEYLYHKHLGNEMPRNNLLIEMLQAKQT
#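 Test system: transient Gal4-SF-1 LBD reporter, CHO-K1; Amount: 4,000 CHO-K1 cells per well; Doses: 10 µM only; Timing: compound exposure 20 h at 37 °C; Signal: luciferase light emission; Read-out basis: percent activation relative to DMSO median and mock-transfected background; Control set: DMSO negative control and −SF1 background wells; Replicates: one test per compound.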
# Starred values were filed as active, the others as inactive; nt = not tested or not shown. Sampled rows, rich in hits. Any-hit rate of the full collection: about 8.8%.
SMILES,S1P3 agonist,S1P1 ag-PAM,M1 agonist,M1 antagonist,RORa activator,SF-1 act
C=CCOC(=O)c1sc(NC(=O)c2ccco2)nc1C,0,-8,0.49,-0.76,53*,93*
CC1CCCCN1C(=O)C1CC(c2ccc(F)cc2)=NO1 (stereo not given),1,1,0.35,0.05,49*,63*
COc1ccccc1Oc1ccc2c(c1)C(=O)N(c1ccc(O)cc1)C2=O,-1,112*,0.2,0.73,31,5
CCOC(=O)c1cccc(C(=O)OCC)n1,0,0,-1.1,0.74,-8,3
Cc1ccc(C2C=C(c3ccc4c(c3)OCO4)Nc3ncnn32)cc1 (stereo not given),1,-36,-1.4,-1.2,4,2
N#CCCSc1nc(N2CCOCC2)c2c(c1C#N)CCCC2,-3,-2,1.6,0.32,0,-2
Cc1ccc2cc(CN(CC3CCCO3)C(=O)c3ccco3)c(=O)[nH]c2c1C (stereo not given),0,-3,-1.6,-0.0064,2,15
CCOc1cc(S(=O)(=O)N2CCN(Cc3ccccc3)CC2)ccc1Br,0,40,-0.24,-0.22,-13,2
O=C1CC(N2CCN(c3nc4ccccc4s3)CC2)C(=O)N1c1ccc(F)cc1 (stereo not given),0,-20,-0.29,-0.045,-10,-7
Clc1ccc(Cc2noc(Cc3ccccc3)n2)cc1Cl,-1,nt,-0.27,1.8*,3,10
O=C1Nc2cc3c(cc2Sc2ccccc21)OCCO3,0,-3,0.11,-0.0051,-11,-22
O=C(Nc1nc2ccc(S(=O)(=O)N3CCCC3)cc2s1)c1cccs1,-1,7,-1.4,-0.97,52*,37
O=S(=O)(Cc1ccc(Cl)cc1)N1CCCC1,-2,-10,-0.44,0.44,-6,-15
O=C(NC1=NCCS1)c1cc(-c2ccccc2)nn1-c1ccccc1,11*,52,0.58,-0.55,-25,-10
CN(C)CCCNc1oc(-c2cccc(Cl)c2)nc1C#N,0,-2,-1.1,-0.18,11,-11
CN(C)c1nc(C(=O)Nc2ccccc2)nc(N(C)C)n1,-1,5,0.042,-0.5,-8,-9
c1csc(CNc2ncnc3sccc23)c1,nt,nt,nt,nt,-39,-51
O=C1CCCC(O)=C1C=Nc1ccc(O)cc1,-3,-10,-0.98,1.1,-4,56*
O=C(COC(=O)C1CC1)c1c[nH]c2ccccc12,-1,-22,-0.58,0.2,106*,37
Cc1nn2c(-c3ccccc3)nnc2c2ccccc12,0,nt,0.34,2.1*,34,33
CCCOc1ccc(C(=O)Nc2ccc(N(C)C)cc2)cc1,-2,26,-0.54,-0.0093,56*,30
CN(C)c1oc(-c2ccc(OCc3ccccc3)cc2)nc1C#N,-1,72*,-0.45,0.043,7,61*
Cc1ccc(OCn2c(=O)sc3ccccc32)cc1,-1,22,0.57,0.78,44,27
c1ccc(-c2nc(Sc3ncnc4c3cnn4-c3ccccc3)n[nH]2)cc1,-1,14,-1.5,-0.1,10,-4
CC(=O)Nc1nc2n(n1)C(c1ccc(Cl)cc1)C=C(C)N2 (stereo not given),-1,-5,1.1,1.9*,-19,0
SMILES,S1P3 agonist,S1P1 ag-PAM,M1 agonist,M1 antagonist,RORa activator,SF-1 act
COc1ccc2sc(NC(=O)CC(C)C)nc2c1,0,-6,0.24,-0.63,23,66*
CCCCNC(=O)C(C#N)c1nc2ccccc2nc1N1CCN(c2ccccc2F)CC1 (stereo not given),-3,4,36*,-0.18,10,5
Cc1ncsc1C(=O)Nc1nc2c(s1)CCCC2,0,0,0.76,-0.038,57*,66*
CCOC(=O)c1cnn(-c2sc(C(=O)OCC)c(C)c2C(=O)OCC)c1N,0,13,-3.4*,-0.29,17,8
COc1ccc(NC(=O)NS(=O)(=O)c2ccc(C)cc2)c(OC)c1,1,-16,0.32,0.16,-4,4
CCN1C(=S)SC(=O)C1=C1C=C(C)N(CCO)C(C)=C1,nt,nt,-0.0025,1.8,36,44
CCCOCCOC(=O)c1[nH]c2c(c1C)C(=O)CC(c1cc(OC)ccc1OC)C2 (stereo not given),-2,15,0.2,1,-4,-31

# Bioassay records from PubChem BioAssay.
